Measured values collected from several papers.
Protocols differ between the studies behind these lines.
Target: Casein kinase I isoform epsilon (CSNK1E, Homo sapiens, UniProt P49674)

| Structure (SMILES) | observed | action | method | concentration | measurement | value |
| --- | --- | --- | --- | --- | --- | --- |
| C#Cc1cc(-c2cc(Nc3nc(N[C@@H](C)c4ccc(F)cn4)ncc3Cl)n[nH]2)ccc1C=O | enzyme activity | inhibitor | – | 0.2 µM | inhibition | 4.66% |
| C=CC(=O)N1CCC[C@@H](n2nc(-c3ccc(Oc4ccccc4)cc3)c3c(N)ncnc32)C1 | enzyme activity | inhibitor | – | 1 µM | inhibition | 65% |
| C1=C/COCc2cc(ccc2OCCN2CCCC2)Nc2nccc(n2)-c2cccc(c2)COC/1 | binding | – | – | 0.1 µM | remaining binding | 99% |
| CN1CCN(C(=O)c2ccc(NC(=O)Nc3ccc(N(C)c4ccnc(Nc5ccc(CS(C)(=O)=O)cc5)n4)cc3)cc2)CC1 | binding | – | competition with immobilised ligand | 1 µM | remaining binding | 75% |
| CC(=O)ON=C1C=CC(=C(C#N)c2ccccc2)C=C1 | enzyme activity | inhibitor | ADP detection | 20 µM | activity vs control | 60% |
| CCCCC(=O)Nc1ccc(-c2ccc3ncn(CCC)c(=O)c3c2)cn1 | binding | – | competition with immobilised ligand | 0.5 µM | remaining binding | 82% |
| CO[C@@H]1[C@H](N(C)C(=O)c2ccccc2)C[C@H]2O[C@]1(C)n1c3ccccc3c3c4c(c5c6ccccc6n2c5c31)C(=O)NC4 | enzyme activity | inhibitor | – | 1 µM | inhibition | 0% |
| Cc1ccc(NC(=O)c2ccnc(C(F)(F)F)c2)cc1-c1cc(OCCO)nc(N2CCOCC2)c1 | binding | – | competition with immobilised ligand | 1 µM | remaining binding | 100% |
